Measurements reported in article PMC2721324 (Bioorganic & medicinal chemistry letters, 2009).
Read-outs that look alike come from different tables or passages of the source.

Experiments:
human P2Y2 receptor [1] = target: T1, human P2Y2 receptor (Homo sapiens, UniProt P41231); assay type: cell-based; settings: for agonist character (full or partial agonist): relative to UTP
How it was run: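 PLC activation via Gq in 1321N1 human astrocytoma cells stably expressing recombinant human P2Y2 receptor. The parent cells lack a native nucleotide response. Concentration–effect curves were generated for each test compound, and the maximal response was expressed as a percentage of the UTP effect (UTP = 100%) to classify full or partial agonism.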

human P2Y4 receptor [2] = target: T2, human P2Y4 receptor (Homo sapiens, UniProt P51582); assay type: cell-based; settings: stimulation of PLC, NE = no effect at 10 μM
T2 sequence (P51582 whole entry): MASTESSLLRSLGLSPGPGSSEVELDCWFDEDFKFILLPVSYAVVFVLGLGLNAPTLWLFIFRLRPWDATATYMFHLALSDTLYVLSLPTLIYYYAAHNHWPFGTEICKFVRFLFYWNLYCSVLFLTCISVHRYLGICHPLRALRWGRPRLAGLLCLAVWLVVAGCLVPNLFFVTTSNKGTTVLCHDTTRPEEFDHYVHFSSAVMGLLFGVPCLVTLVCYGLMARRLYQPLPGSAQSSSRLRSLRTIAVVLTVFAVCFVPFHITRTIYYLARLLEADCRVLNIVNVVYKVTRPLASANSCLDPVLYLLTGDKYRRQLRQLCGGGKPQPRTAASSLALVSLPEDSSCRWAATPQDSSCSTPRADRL
How it was run: (§1)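 Recombinant human P2Y4 or P2Y6 receptor, Gq-coupled, was stably expressed in 1321N1 human astrocytoma cells, which lack a native nucleotide response. Phospholipase C activation was measured over concentration–effect curves for each test compound. EC50 is the concentration giving 50% of the maximal effect, reported as mean ± standard error.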

human P2Y2 receptor [3] = target: T1, human P2Y2 receptor; settings: cited from earlier work; for EC50: read-out: Reference comp. (X = OCH2) EC50, native riboside, NE = no effect at 10 μM
human P2Y4 receptor [4] = target: T2, human P2Y4 receptor; settings: cited from earlier work; for EC50: read-out: Reference comp. (X = OCH2) EC50, native riboside, NE = no effect at 10 μM
human P2Y6 receptor [5] = target: T3, human P2Y6 receptor (Homo sapiens, UniProt Q15077); assay type: cell-based
T3 sequence (Q15077 whole entry): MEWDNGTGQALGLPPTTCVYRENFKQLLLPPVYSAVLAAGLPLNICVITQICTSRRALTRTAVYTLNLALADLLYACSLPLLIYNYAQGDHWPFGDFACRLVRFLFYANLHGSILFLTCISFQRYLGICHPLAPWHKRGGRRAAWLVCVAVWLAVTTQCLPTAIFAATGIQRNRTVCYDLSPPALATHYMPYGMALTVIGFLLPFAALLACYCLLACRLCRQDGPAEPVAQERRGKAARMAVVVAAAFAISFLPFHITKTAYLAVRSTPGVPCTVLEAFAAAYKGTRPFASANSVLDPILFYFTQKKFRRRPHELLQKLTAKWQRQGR
How it was run: as §1

human P2Y6 receptor [6] = target: T3, human P2Y6 receptor; settings: read-out: Reference comp. (X = OCH2) EC50, native riboside, NE = no effect at 10 μM; cited from earlier work

T1 sequence (P41231 whole entry): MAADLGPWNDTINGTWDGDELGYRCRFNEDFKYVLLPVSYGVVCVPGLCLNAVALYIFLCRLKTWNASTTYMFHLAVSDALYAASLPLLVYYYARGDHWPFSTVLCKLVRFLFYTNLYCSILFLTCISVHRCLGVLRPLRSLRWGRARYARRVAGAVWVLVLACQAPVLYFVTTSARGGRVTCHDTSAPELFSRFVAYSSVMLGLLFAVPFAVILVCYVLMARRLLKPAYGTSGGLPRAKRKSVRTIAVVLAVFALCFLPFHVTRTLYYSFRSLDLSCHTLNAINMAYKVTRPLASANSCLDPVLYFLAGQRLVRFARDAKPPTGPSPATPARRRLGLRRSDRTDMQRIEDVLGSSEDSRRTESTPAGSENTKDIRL

| agonist character (full or partial agonist) (human P2Y2 receptor [1]) | SMILES | EC50 (human P2Y2 receptor [3]) | EC50 (human P2Y6 receptor [6]) | EC50 (human P2Y4 receptor [4]) | other results |
| --- | --- | --- | --- | --- | --- |
| partial ag | O=c1ccn([C@@H]2O[C@H](CCP(=O)(O)O)[C@@H](O)[C@H]2O)c(=O)[nH]1 [Compound 7, uridine 5 ′-methylene-phosphonate] |  |  |  | EC50 (human P2Y4 receptor [2]; listed as 5′-methylphosphonate equivalent of UMP): inactive |
|  | Nc1ncnc2c1ncn2[C@@H]1O[C@H](COP(=O)(O)OP(=O)(O)OP(=O)(O)O)[C@@H](O)[C@H]1O [ATP] | 0.085 ± 0.012 µM |  |  | Reference comp. (X = OCH2) activity (human P2Y4 receptor [4]; native riboside): Antagonist[12] |
|  | O=c1ccn([C@@H]2O[C@H](COP(=O)(O)OP(=O)(O)C[C@H]3O[C@@H](n4ccc(=O)[nH]c4=O)[C@H](O)[C@@H]3O)[C@@H](O)[C@H]2O)c(=O)[nH]1 [Compound 5, di-(uridine- phosphonate)] |  |  |  | EC50 (human P2Y4 receptor [2]): > 10 µM; EC50 (human P2Y6 receptor [5]; stimulation of PLC, mean ± standard error, NE = no effect at 10 μM): > 10 µM |
| Full agonist activity | O=c1ccn([C@@H]2O[C@H](/C=C/P(=O)(O)OP(=O)(O)OP(=O)(O)O)[C@@H](O)[C@H]2O)c(=O)[nH]1 [Compound 3, uridine 5′-(diphospho)-vinylphosphonate] |  |  |  | reduction of potency relative to ATP or UTP (human P2Y2 receptor [1]; range over compounds 1, 2 and 3): 16–176 fold |
|  | O=c1ccn([C@@H]2O[C@H](COP(=O)(O)OP(=O)(O)OC[C@H]3O[C@@H](n4ccc(=O)[nH]c4=O)[C@H](O)[C@@H]3O)[C@@H](O)[C@H]2O)c(=O)[nH]1 [Up2U] | > 10 µM | 1.26 ± 0.17 µM | > 10 µM |  |
| partial ag | O=c1ccn([C@@H]2O[C@H](CP(=O)(O)OP(=O)(O)O)[C@@H](O)[C@H]2O)c(=O)[nH]1 [Compound 4, uridine 5′-phospho-phosphonate] |  |  |  | maximal effect relative to that of UTP (human P2Y2 receptor [1]; effect of UTP = 100%): ≤ 50%; EC50 (human P2Y4 receptor [2]): > 10 µM; agonist character (full or partial agonist) (human P2Y6 receptor [5]): full agonist; potency less than UDP (human P2Y6 receptor [5]): approximately 40 fold |
|  | O=c1ccn([C@@H]2O[C@H](COP(=O)(O)OP(=O)(O)O)[C@@H](O)[C@H]2O)c(=O)[nH]1 [UDP] | > 10 µM | 0.046 ± 0.02 µM | > 10 µM |  |
|  | O=c1ccn([C@@H]2O[C@H](COP(=O)(O)OP(=O)(O)OP(=O)(O)O)[C@@H](O)[C@H]2O)c(=O)[nH]1 [UTP] | 0.049 ± 0.012 µM | > 10 µM | 0.073 ± 0.02 µM |  |
|  | O=c1ccn([C@@H]2O[C@H](COP(=O)(O)O)[C@@H](O)[C@H]2O)c(=O)[nH]1 [UMP] | > 10 µM | > 10 µM | > 10 µM | Reference comp. (X = OCH2) EC50 (human P2Y2 receptor [3]; native riboside, NE = no effect at 10 μM): no effect |
